Experimental data gathered from unrelated publications.
Protocols differ between the studies behind these lines.
Effect on: cell growth or viability

COc1nc(NCc2cn(-c3ccc(C(=O)Nc4ccc([N+](=O)[O-])cc4)cc3)nn2)nc(OC)n1  IC50 (Caco-2; MTT; 72 h): 724 nM
COc1cccc(CNC[C@@](C)(O)[C@@H]2CC[C@@H](C)C[C@H]2OCc2ccccc2)c1  inhibition (A2780; MTT; 10 µM; 72 h): 32.9%
NC(=O)COc1ccc(C(=O)C(Cl)Cl)cc1[N+](=O)[O-]  inhibition (NCI-H1650; MTT; 2.5 µM): 1.51%
O=C(O)c1ccccc1Nc1cccc(C(F)(F)F)c1  GI50 (NCI-H28; CCK-8; 72 h): > 40000 nM
O=C(c1ccccc1)c1ccc(Oc2ccc(C(=O)C(Cl)Cl)cc2[N+](=O)[O-])cc1  inhibition (NCI-H1650; MTT; 2.5 µM): 96.5%
C[C@@H]1CC[C@@H]([C@](O)(CNCc2ccccc2)COCc2ccc(F)cc2)[C@H](OCc2ccc(F)cc2)C1  inhibition (A2780; MTT; 10 µM; 72 h): 95.2%
COc1cccc2c1C(=O)c1c(O)c3c(c(O)c1C2=O)C[C@@](O)(C(=O)CO)C[C@@H]3O[C@H]1C[C@H](N)[C@H](O)[C@H](C)O1  inhibition (NCI-H1650; MTT; 2.5 µM): 95.8%
C[C@@H]1CC[C@@H]([C@](C)(O)Cn2ccnc2)[C@H](OCc2ccccc2)C1  inhibition (A2780; MTT; 30 µM; 72 h): 39.5%
COc1cccc2c1C(=O)c1c(O)c3c(c(O)c1C2=O)C[C@@](O)(C(=O)CO)C[C@@H]3O[C@H]1C[C@H](N)[C@H](O)[C@H](C)O1  viability (Caco-2; MTT; 25 µg/mL; 48 h; serum-free): 31.6%
O=C(c1ccc(Oc2ccc3c(c2)OCO3)c([N+](=O)[O-])c1)C(Cl)Cl  inhibition (NCI-H1650; MTT; 2.5 µM): 84.4%
C[C@@H]1CC[C@@H]([C@](C)(O)CNCc2ccccc2)[C@H](OCc2ccccc2)C1  inhibition (A2780; MTT; 30 µM; 72 h): 94.3%
O=C1CC[C@@H](COc2ccc(C(=O)C(Cl)Cl)cc2[N+](=O)[O-])N1  inhibition (NCI-H1650; MTT; 2.5 µM): 29.8%
C=CC(=O)NC1CCN(c2ncc3ncnc(Nc4ccc(Oc5ccc6c(c5)ncn6C)c(C)c4)c3n2)CC1  EC50 (HCC44): 934 nM
COc1ccc(COC[C@@](O)(CNCc2ccc(F)cc2)[C@@H]2CC[C@@H](C)C[C@H]2OCc2ccc(OC)cc2)cc1  inhibition (A2780; MTT; 30 µM; 72 h): 100%
C=C(F)C(=O)N1CCN(c2nc(OC[C@@H]3CCCN3C)nc3c2CCN(c2cccc4cccc(Cl)c24)C3)C[C@@H]1CC#N  IC50 (UMUC3; ATP luminescence; 3D culture): 8.43 nM
COc1nc(NCc2cn(-c3ccc(NC(=O)c4ccc(C)cc4)cc3)nn2)nc(OC)n1  IC50 (Caco-2; MTT; 72 h): 751 nM
O=C(c1ccc(Oc2ccc(-c3ccccc3)cc2)c([N+](=O)[O-])c1)C(Cl)Cl  inhibition (NCI-H1650; MTT; 2.5 µM): 97.5%
COc1nc(NCc2cn(-c3ccc(C(=O)Nc4ccc(Br)cc4)cc3)nn2)nc(OC)n1  IC50 (Caco-2; MTT; 72 h): 674 nM
CC(=O)Nc1ccc(Oc2ccc(C(=O)C(Cl)Cl)cc2[N+](=O)[O-])cc1  inhibition (NCI-H1650; MTT; 2.5 µM): 97.6%
C[C@@H]1CC[C@@H]([C@](C)(O)CNCc2cccc(F)c2)[C@H](OCc2ccccc2)C1  inhibition (A2780; MTT; 30 µM; 72 h): 98.8%
O=C(NO)c1ccc(CNc2nc3cccc(-c4ccc5c(c4)OCO5)n3n2)cc1  GI50 (TK-10; SRB): 520 nM
C=CC(=O)c1cccnc1Nc1cc(C(F)(F)F)ccc1OCc1ccccc1  GI50 (NCI-H28; CCK-8; 72 h): 11200 nM
COc1ccc(CNC[C@@](C)(O)[C@@H]2CC[C@@H](C)C[C@H]2OCc2ccccc2)cc1  inhibition (A2780; MTT; 10 µM; 72 h): 42.9%
COc1nc(NCc2cn(-c3ccc(NC(=O)c4ccc(Br)cc4)cc3)nn2)nc(OC)n1  IC50 (Caco-2; MTT; 72 h): 689 nM
O=C(c1ccc(Oc2cccc(-c3ccccc3)c2)c([N+](=O)[O-])c1)C(Cl)Cl  inhibition (NCI-H1650; MTT; 2.5 µM): 97.2%
C[C@@H]1CC[C@@H]([C@](O)(CNCc2ccccc2)COCc2ccccc2)[C@H](OCc2ccccc2)C1  inhibition (A2780; MTT; 10 µM; 72 h): 90.4%
